# Source: PubChem (Johns Hopkins Ion Channel Center)
# The list is not random: actives were taken first. Their share in the collection is about 3.5%.
# RGS4 inh – RGS4 inhibitors, primary screen, cell-based, HEK293 M3R inducible RGS4, calcium flux | Regulator of G-protein signaling 4 (Homo sapiens), P49798 | Fluo-4 calcium flux; stronger effect = higher value; triggered by carbachol at its EC20 | B-score at 10 µM | hit rate 0.45% among 310,000 | AID 463165, 2010;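 active = B-score, a plate-corrected calcium signal, over three deviations above library mean, with baseline fluorescence within five deviations of library mean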;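 also: RGS4 expression induced by doxycycline in cells with stable M3 receptor; B-score is computed from the integrated fluorescence ratio over baseline after carbachol; higher B-score means a larger calcium signal and so more RGS4 inhibition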
# Target sequence (P49798 whole entry, looked up): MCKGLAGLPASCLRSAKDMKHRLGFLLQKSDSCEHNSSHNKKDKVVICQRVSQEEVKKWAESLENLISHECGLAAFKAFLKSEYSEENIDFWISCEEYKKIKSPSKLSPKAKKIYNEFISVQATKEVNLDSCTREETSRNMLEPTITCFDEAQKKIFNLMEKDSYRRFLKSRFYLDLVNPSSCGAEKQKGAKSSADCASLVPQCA
# RGS4 act – RGS4 potentiators or activators, primary screen, cell-based, HEK293 M3R inducible RGS4, calcium flux; carbachol calcium flux Fluo4; stronger effect = lower value; B-score at 10 µM; hit rate 0.92% among 310,000; AID 463111, 2010;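 active = B-score of the integrated calcium signal more than 4 SD below the library mean, with starting fluorescence not abnormally high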;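 also: negative B-score means reduced calcium response which marks RGS4 activation or potentiation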
#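 System: HEK293 FlpIn-TREx cells, stable M3R, doxycycline-inducible RGS4. Timing: overnight RGS4 induction, 30 min dye load 37 °C, 20 min compound RT. Also added: carbachol, ECmax concentration. Measured by: Fluo4 fluorescence kinetic imaging of calcium. Evaluation: integrated calcium ratio converted to B score.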
# MrgX1 allo act – positive allosteric modulators of MrgX1, primary screen, HEK293 cells, Fluo-4 calcium flux | AID 588675, 2011 | FDSS; stronger effect = higher value | B-score at 10 µM | Mas-related G-protein coupled receptor member X1 (Homo sapiens), Q96LB2 | hit rate 0.63% among 310,000;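 active = plate-corrected calcium response at least 3 library SD above typical, normal starting fluorescence, not activating the receptor alone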;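 also: compound read alongside a low EC10 to EC30 dose of BAM8-22 agonist; peak minus trough fluorescence over baseline measured at the second addition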
# Target sequence (Q96LB2 whole entry, looked up): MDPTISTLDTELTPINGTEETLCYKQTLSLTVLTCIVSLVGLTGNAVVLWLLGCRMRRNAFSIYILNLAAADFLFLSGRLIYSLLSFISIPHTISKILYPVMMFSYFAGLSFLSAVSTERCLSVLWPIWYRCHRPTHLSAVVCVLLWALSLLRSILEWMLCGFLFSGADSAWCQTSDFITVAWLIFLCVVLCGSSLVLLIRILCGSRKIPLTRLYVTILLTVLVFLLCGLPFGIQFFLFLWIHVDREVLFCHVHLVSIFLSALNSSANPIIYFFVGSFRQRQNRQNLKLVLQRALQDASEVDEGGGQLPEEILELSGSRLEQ
# MrgX1 ag – agonists of human MrgX1 receptor, primary screen, HEK293 cells, Fluo-4 calcium flux; B-score at 10 µM; Fluo-4 calcium fluorescence, agonist mode; stronger effect = higher value; hit rate 0.44% among 310,000; AID 588627, 2011; Mas-related G-protein coupled receptor member X1 (Homo sapiens), Q96LB2;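 active = calcium response B-score plate-corrected fluorescence ratio at least 3 library SD, with starting fluorescence B-score inside 5 SD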
#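 Test system: HEK293 cells stably expressing human MrgX1 receptor; amount: 15,000 cells per well; doses: compound delivered in addition one of three; times: overnight plating before 1 h dye loading; detection: Fluo-4 NW calcium-flux fluorescence, kinetic read; read-out basis: B-scored fluorescence response ratio; controls: positive and negative controls per plate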
# MrgX1 antagonist – antagonists of human MrgX1 receptor, primary screen, HEK293 cells, Fluo-4 calcium flux; Mas-related G-protein coupled receptor member X1 (Homo sapiens), Q96LB2; BAM8-22 antagonism; stronger effect = lower value; B-score at 10 µM; hit rate 1.3% among 310,000;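 active = calcium-response B-score plate-corrected more than 3 library SD below zero, starting fluorescence within 5 deviations, no agonist response on first addition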;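 also: peak minus trough fluorescence over baseline after final BAM8-22 challenge near maximal dose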
# Active calls of the source: *; i = inactive; . = no result given.
SMILES,RGS4 inh,RGS4 act,MrgX1 allo act,MrgX1 ag,MrgX1 antagonist
Cn1cnnc1SCCC(=O)Nc1ccccc1,i,i,i,i,i
CN(C)S(=O)(=O)N1CCC(Oc2cccc(C(=O)NCCC3=CCCCC3)c2)CC1,i,i,i,i,-4.5*
Cc1nn(Cc2ccccc2Cl)c(C)c1NC(=O)/C=C/c1cnn(C)c1,i,i,i,i,-4.6*
CCN(CC)CCNC(=O)c1ccc(NC(=O)c2cn(-c3ccccc3)nc2-c2cccs2)cc1,i,-8.1*,i,i,i
Cc1ccc2[nH]c3c(=O)n(CC(=O)NCCCN4CCN(c5ccc(F)cc5)CC4)ncc3c2c1,i,i,i,i,i
CSc1ccccc1NC(=S)NC1CCCCC1,i,i,i,i,i
O=C(C1CCCN(Cc2cccc(Cl)c2)C1)N1CCCCC1 (stereo unspecified),i,i,i,i,i
O=C(Nc1ccc2nc3ccccc3nc2c1)c1ccccc1,i,i,i,i,i
O=C(O)Cc1sc(N/N=C\c2ccccc2)nc1-c1ccccc1,i,i,i,i,-6.2*
COC(=O)c1ccc(C2SCC(=O)N2Cc2ccccc2)cc1 (stereo unspecified),i,i,i,i,i
O=C(NCc1ccc2c(c1)OCO2)c1ccc(S(=O)(=O)N2CCCCC2)cc1,i,i,i,i,i
c1cncc(-c2nc(NCCCn3ccnc3)c3ccccc3n2)c1,i,-7*,i,i,i
O=C1c2ccccc2C(=O)C1c1ccc(O)cc1,i,i,i,i,i
O=c1ccn([C@H]2C[C@H](O)[C@@H](CO)O2)c(=O)[nH]1,i,i,i,i,-6.8*
NCC(O)(c1ccc(Cl)cc1)c1ccc(Cl)cc1,i,i,i,37*,i
O=C(NCCOc1ccc(F)cc1)C1CCC(=O)N(CC2CCCCC2)C1 (stereo unspecified),i,i,i,i,i
O=C1c2cccc3c([N+](=O)[O-])ccc(c23)C(=O)N1O,i,i,i,i,-8.6*
N#C/C(=C\c1ccc(O)c(O)c1)C(=O)NCCCc1ccccc1,i,i,6.7*,i,i
O=C(NCc1ccccc1Cl)c1cnc2n(c1=O)CCS2,i,i,i,i,-4.7*
COc1cc(/C=C2\SC(=N)N(c3ccc(F)cc3)C2=O)ccc1O,i,i,i,i,-4.9*
O=C(Cn1nc(-c2cccc(Cl)c2)ccc1=O)NCC1COCCO1 (stereo unspecified),i,i,i,i,i
CN(Cc1ccccc1)C(=O)c1cn(C)c2ccc(S(=O)(=O)N3CCCC3)cc2c1=O,i,i,i,i,i
Cc1c(N=Cc2cccnc2)c(=O)n(-c2ccccc2)n1C,i,i,i,i,i
O=[N+]([O-])c1cccc(S(=O)(=O)Nc2ccc(-c3ccc(N4CCOCC4)nn3)cc2)c1,i,i,7.8*,i,i
O=C(NCC(c1ccco1)N1CCc2ccccc21)C(=O)Nc1ccc(F)cc1F (stereo unspecified),i,i,i,i,i
SMILES,RGS4 inh,RGS4 act,MrgX1 allo act,MrgX1 ag,MrgX1 antagonist
O=C(Nc1nnc(-c2ccc(F)cc2)o1)c1cccc([N+](=O)[O-])c1,i,i,i,58*,i
CC(C)NC(=O)CN1CCN(C(=O)c2ccc3oc(CCCc4ccccc4)nc3c2)CC1,i,i,i,i,i
O=C(CCC(=O)OCC(=O)c1ccc(Cl)cc1Cl)Nc1cccc2cccnc12,i,i,i,i,-8.4*
Cc1cc(C)n2nc(/C(C#N)=C/c3ccccn3)c(C#N)c2n1,i,i,i,i,i
COc1ccc(N2CCN(C(CNC(=O)C(=O)NCCCn3ccnc3)c3ccco3)CC2)cc1 (stereo unspecified),i,i,i,i,-4.9*
Cc1nn(-c2ccccc2)c(C)c1NC(=O)COC(=O)Cc1ccccc1F,i,i,i,i,i
COc1cc2ccccc2nn1,i,i,i,i,i
Cc1ccc(S(=O)(=O)NCCc2ccccc2)cc1,i,i,i,i,i
CC(=O)c1cccc(Oc2cc(NN3CCCCC3)c([N+](=O)[O-])cc2[N+](=O)[O-])c1,i,-7.3*,i,i,i
Cc1noc(NS(=O)(=O)c2ccc(NC(=O)c3cc(-c4ccccc4Cl)nc4ccccc34)cc2)c1C,i,i,i,39*,i
CC(C)NC(C(=O)Nc1cc(Cl)cc(Cl)c1)c1ccccc1 (stereo unspecified),i,i,i,i,i
c1ccc(-c2cn3nc4c(nc3n2)CCCC4)cc1,i,-7*,i,i,i
CN(CC(=O)Nc1ccccc1Cl)CC(=O)Nc1ccccc1[N+](=O)[O-],i,i,10*,i,i
COc1ccc(-c2ccc(SCC(=O)NC3CCCCC3)nn2)cc1OC,i,i,i,i,i
CCCCn1c(NC(=O)c2ccccc2Cl)c(C#N)c2nc3ccccc3nc21,i,i,i,26*,i
O=C1/C(=C/C=C/c2ccco2)SC(=S)N1NS(=O)(=O)c1ccccc1,.,.,7.9*,i,i
O=C(Nc1ccc(-c2nc3ccccc3s2)c(OC(=O)c2ccccc2)c1)c1ccccc1,i,i,i,i,-4.8*
COC(=O)c1ccccc1NC(=O)COc1ccccc1,i,i,i,i,i
O=C(/C=C/c1cccs1)N1CCC2(CC1)Oc1ccc(F)cc1C(=O)C21CC(c2ccc(Cl)cc2)=NO1 (stereo unspecified),i,i,i,i,-4.5*
COC(=O)c1ccc(NC(=O)CSc2ccccn2)cc1,i,i,i,i,i
COc1ccc(CC(=O)Nc2cccc(-c3nnc(-c4ccc(C)cc4)o3)c2)cc1OC,i,-10*,i,i,i
COC(=O)c1cc(C(=O)OC)n(Cc2ccc(F)cc2)n1,i,i,i,i,i
Cc1cc(C)c2nc(N3C(=O)C(O)=C(C(=O)c4ccco4)C3c3ccco3)sc2c1 (stereo unspecified),i,-7.9*,i,i,i
O=C(Nc1ccc(C(F)(F)F)cc1)N1CCN(c2ccnc3cc(Cl)ccc23)CC1,i,i,i,i,i
COc1ccccc1/C=C(/C(=O)OCC(=O)NCc1ccccc1)c1ccccc1,i,i,i,i,-5.5*
Clc1ccc(-c2cn(-c3ccccc3)c3[n+]2CCS3)cc1,i,-8.7*,i,i,i
